Results as given in ChEMBL document CHEMBL4038346, “Effect of Nitrogen Atom Substitution in A3 Adenosine Receptor Binding: N-(4,6-Diarylpyridin-2-yl)acetamides as Potent and Selective Antagonists” (J Med Chem, 2017).
pKi: −log10 of the molar value. Calls of active or inactive are those of the source. The rule behind the calls is not given here.

Legend:
Adenosine receptor A2a [1] = target: T1, Adenosine receptor A2a (Homo sapiens, UniProt P29274); test: Displacement of [3H]ZM241385 from human adenosine A2A receptor expressed in human HeLa cell membranes at 1 uM after 30 mins relative to control
T1 sequence (P29274 whole entry): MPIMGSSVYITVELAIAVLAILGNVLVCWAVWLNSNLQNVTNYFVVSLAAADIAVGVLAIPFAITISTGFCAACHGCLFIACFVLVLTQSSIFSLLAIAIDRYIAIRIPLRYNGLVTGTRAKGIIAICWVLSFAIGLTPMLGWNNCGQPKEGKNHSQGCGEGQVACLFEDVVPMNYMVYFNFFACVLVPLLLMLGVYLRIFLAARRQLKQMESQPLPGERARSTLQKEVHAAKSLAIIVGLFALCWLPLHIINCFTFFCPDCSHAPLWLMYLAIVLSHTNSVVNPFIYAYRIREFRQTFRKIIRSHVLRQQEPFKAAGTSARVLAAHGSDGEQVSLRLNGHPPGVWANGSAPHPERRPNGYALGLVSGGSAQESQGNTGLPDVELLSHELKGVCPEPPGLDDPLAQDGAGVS

Adenosine receptor A1 = target: T2, Adenosine receptor A1 (Homo sapiens, UniProt P30542); test: Displacement of [3H]DPCPX from human adenosine A1 receptor expressed in CHO cell membranes after 60 mins
T2 sequence (P30542 whole entry): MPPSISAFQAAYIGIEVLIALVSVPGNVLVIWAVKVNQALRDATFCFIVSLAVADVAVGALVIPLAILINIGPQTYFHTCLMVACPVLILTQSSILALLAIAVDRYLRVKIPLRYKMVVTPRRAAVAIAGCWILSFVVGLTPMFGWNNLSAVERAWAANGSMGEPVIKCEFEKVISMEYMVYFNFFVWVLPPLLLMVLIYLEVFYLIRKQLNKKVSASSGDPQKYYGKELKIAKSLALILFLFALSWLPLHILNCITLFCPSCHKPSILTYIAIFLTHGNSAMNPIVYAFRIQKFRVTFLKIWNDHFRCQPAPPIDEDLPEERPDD

Adenosine receptor A3 = target: T3, Adenosine receptor A3 (Homo sapiens, UniProt P0DMS8); test: (§1) Displacement of [3H]NECA from human adenosine A3 receptor expressed in human HeLa cell membranes after 180 mins
T3 sequence (P0DMS8 whole entry): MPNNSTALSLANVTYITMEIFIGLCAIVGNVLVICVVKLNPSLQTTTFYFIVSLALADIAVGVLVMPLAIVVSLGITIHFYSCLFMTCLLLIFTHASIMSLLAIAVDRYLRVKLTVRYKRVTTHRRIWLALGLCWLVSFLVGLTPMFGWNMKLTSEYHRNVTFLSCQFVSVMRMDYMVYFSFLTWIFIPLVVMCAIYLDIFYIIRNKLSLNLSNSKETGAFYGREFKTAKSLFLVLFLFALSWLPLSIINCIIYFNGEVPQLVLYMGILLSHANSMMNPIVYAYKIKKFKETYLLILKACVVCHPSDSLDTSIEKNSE

[2] = target: T4, Adenosine receptor A1 (Homo sapiens) (UniProt P30542); test: Displacement of [3H]DPCPX from human adenosine A1 receptor expressed in CHO cell membranes at 1 uM after 60 mins relative to control
T4 sequence (whole entry): T2 sequence (P30542 whole entry)

[3] = target: T5, Adenosine receptor A2b (Homo sapiens) (UniProt P29275); test: Displacement of [3H]DPCPX from human adenosine A2B receptor expressed in HEK293 cell membranes at 1 uM after 30 mins relative to control
T5 sequence (whole entry): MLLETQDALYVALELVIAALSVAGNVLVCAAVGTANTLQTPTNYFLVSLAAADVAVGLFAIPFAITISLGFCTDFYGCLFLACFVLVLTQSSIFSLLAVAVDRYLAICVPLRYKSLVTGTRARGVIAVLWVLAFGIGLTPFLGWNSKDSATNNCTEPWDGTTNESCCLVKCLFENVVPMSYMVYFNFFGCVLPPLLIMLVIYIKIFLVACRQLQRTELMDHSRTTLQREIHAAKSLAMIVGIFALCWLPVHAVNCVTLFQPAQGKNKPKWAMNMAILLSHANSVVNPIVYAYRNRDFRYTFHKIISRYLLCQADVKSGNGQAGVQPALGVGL

Adenosine receptor A2b = target: T6, Adenosine receptor A2b (Homo sapiens, UniProt P29275); test: Displacement of [3H]DPCPX from human adenosine A2B receptor expressed in HEK293 cell membranes after 30 mins
T6 sequence (P29275 whole entry): T5 sequence (whole entry)

[4] = target: Adenosine receptors; A1 & A3 (Homo sapiens) (UniProt P30542+P0DMS8); test: Selectivity ratio of Ki for human adenosine A1 receptor expressed in CHO cell membranes to Ki for human adenosine A3 receptor expressed in human HeLa cell membranes; type: cell-based
[5] = target: T7, Adenosine receptor A3 (Homo sapiens) (UniProt P0DMS8); test: Antagonist activity at human adenosine A3 receptor expressed in CHO cells assessed as decrease in NECA-induced inhibition of forskolin-stimulated cAMP formation preincubated for 15 mins followed by NECA addition for 10 mins and subsequent forskolin challenge for 5 mins by enzyme immunoassay; type: functional, cell-based
T7 sequence (whole entry): T3 sequence (P0DMS8 whole entry)
Summary of the method: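 CHO-A3 cells seeded at 20 000/well in DMEM-F12 with 10% FCS and 1% L-glutamine, grown 24 h at 37 °C, 5% CO2. Washed, then preincubated 15 min at 37 °C in DMEM-F12/25 mM HEPES pH 7.4 with 30 μM rolipram plus antagonist.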

[6] = target: T7, Adenosine receptor A3 (Homo sapiens); test: as §1
Adenosine receptor A2a [7] = target: T1, Adenosine receptor A2a; test: Displacement of [3H]ZM241385 from human adenosine A2A receptor expressed in human HeLa cell membranes after 30 mins

## CC(=O)Nc1cc(-c2ccc(OC(F)(F)F)cc2)cc(-c2ccc(OC(F)(F)F)cc2)n1
Adenosine receptor A2a [1]
  inhibition: 1%

## COc1cccc(-c2cc(NC(C)=O)nc(-c3cccc(OC)c3)c2)c1
Adenosine receptor A2a [1]
  inhibition: 21%
Adenosine receptor A1
  pKi: 6.62

## COc1ccccc1-c1cc(NC(C)=O)nc(-c2ccccc2OC)c1
Adenosine receptor A3
  pKi: 6.11
[2]
  inhibition: 8%
[3]
  inhibition: 19%
Adenosine receptor A2a [1]
  inhibition: 1%

## COc1ccc(OC)c(-c2cc(NC(C)=O)nc(-c3cc(OC)ccc3OC)c2)c1
Adenosine receptor A3
  pKi: 7.45
[2]
  inhibition: 3%
[3]
  inhibition: 1%
Adenosine receptor A2a [1]
  inhibition: 3%

## CC(=O)Nc1cc(-c2ccc(C(C)=O)cc2)cc(-c2ccc(C(C)=O)cc2)n1
Adenosine receptor A2a [1]
  inhibition: 4%

## COc1ccc(-c2cc(NC(C)=O)nc(-c3ccc(OC)cc3)c2)cc1
Adenosine receptor A2a [1]
  inhibition: 15%

## COc1ccc(-c2cc(NC(C)=O)nc(-c3ccc(OC)c(OC)c3)c2)cc1OC
Adenosine receptor A2a [1]
  inhibition: 1%

## CC(=O)Nc1cc(-c2ccccc2)cc(-c2ccccc2)n1
Adenosine receptor A3
  pKi: 7.01
Adenosine receptor A2b
  pKi: 7.29
Adenosine receptor A2a [1]
  inhibition: 49%
Adenosine receptor A1
  pKi: 7.68

## COc1cc(-c2cc(NC(C)=O)nc(-c3cc(OC)c(OC)c(OC)c3)c2)cc(OC)c1OC
Adenosine receptor A3
  pKi: 6.93
[2]
  inhibition: 8%
[3]
  inhibition: 4%
Adenosine receptor A2a [1]
  inhibition: 15%

## CC(=O)Nc1cc(-c2ccc3c(c2)OCO3)cc(-c2ccc3c(c2)OCO3)n1
Adenosine receptor A3
  pKi: 8.55
[3]
  inhibition: 27%
Adenosine receptor A2a [1]
  inhibition: 9%
Adenosine receptor A1
  pKi: 7.04
[4]
  Ratio Ki: 30
[5]
  Kb: 0.0019 µM

## COc1ccc(-c2cc(NC(C)=O)nc(-c3ccc(OC)cc3OC)c2)c(OC)c1
Adenosine receptor A2a [1]
  inhibition: 2%

## COc1ccccc1-c1cc(NC(C)=O)nc(-c2ccccc2OC)n1
[6]
  inhibition: Active

## CC(=O)Nc1cc(-c2ccc(C(C)=O)cc2)nc(-c2ccc(C(C)=O)cc2)n1
[6]
  inhibition: Active

## COc1cccc(-c2cc(NC(C)=O)nc(-c3cccc(OC)c3OC)c2)c1OC
Adenosine receptor A2a [7]
  pKi: 6.45

## COc1cccc(OC)c1-c1cc(NC(C)=O)nc(-c2c(OC)cccc2OC)c1
Adenosine receptor A2a [1]
  inhibition: 1%

## COc1cc(OC)cc(-c2cc(NC(C)=O)nc(-c3cc(OC)cc(OC)c3)c2)c1
Adenosine receptor A2a [1]
  inhibition: 2%

## CSc1ccc(-c2cc(NC(C)=O)nc(-c3ccc(SC)cc3)c2)cc1
Adenosine receptor A2a [1]
  inhibition: 2%

## CC(=O)Nc1cc(-c2ccc(C)cc2)cc(-c2ccc(C)cc2)n1
Adenosine receptor A2a [1]
  inhibition: 1%
